Results reported in ChEMBL document CHEMBL4689842, “EUbOPEN Chemogenomics Library wave 1” (2021).

System: HEK-293T
Assay: Multiplex assay against HEK293T;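 on Population Tubulin-Different-Phenotype (%): share of the cells with healthy nuclei that show this phenotype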
Type: toxicity, cell-based
Conditions: human
Summary of the method: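 Live cells were stained at seeding with Hoechst33342, BioTracker Green Microtubule Cytoskeleton Dye, MitoTracker Red and Annexin V Alexa Fluor 680. Following compound addition, they were imaged on a CQ1 microscope at 37°C and 5% CO2 and gated by CellPathfinder machine learning into Hoechst high-intensity objects or normal cells, with normal cells split into healthy, pyknosed or fragmented nuclei and pyknosed cells into mitotic or apoptotic. Tubulin, mitochondrial-mass and membrane-permeability phenotypes are per cents of healthy-nucleus cells.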

[1] = 12 h, 1 µM, compound concentration 1 uM, replicate 1
[2] = 12 h, 1 µM, compound concentration 1 uM, replicate 2
[3] = 12 h, 10 µM, compound concentration 10 uM, replicate 1
[4] = 12 h, 10 µM, compound concentration 10 uM, replicate 2
[5] = 24 h, 1 µM, compound concentration 1 uM, replicate 1
[6] = 24 h, 1 µM, compound concentration 1 uM, replicate 2
[7] = 24 h, 10 µM, compound concentration 10 uM, replicate 1
[8] = 24 h, 10 µM, compound concentration 10 uM, replicate 2
[9] = 48 h, 1 µM, compound concentration 1 uM, replicate 1
[10] = 48 h, 1 µM, compound concentration 1 uM, replicate 2
[11] = 48 h, 10 µM, compound concentration 10 uM, replicate 1
[12] = 48 h, 10 µM, compound concentration 10 uM, replicate 2

Compound: CCCSc1nc(N[C@@H]2C[C@H]2c2ccc(F)c(F)c2)c2nnn([C@@H]3C[C@H](OCCO)[C@@H](O)[C@H]3O)c2n1 [TICAGRELOR]
- Population Apoptotic (%) [1]: 56%
- Population Fragmented Nuclei (%) [1]: 19%
- Population Healthy Nuclei (%) [1]: 35%
- Population Hoechst High Intensity Objects (%) [1]: 18%
- Population Membrane Permeable-Phenotype (%) [1]: 4%
- Population Mitochondria Different-Phenotype (%) [1]: 89%
- Population Mitotic Cells (%) [1]: 43%
- Population Normal (%) [1]: 81%
- Population Pyknosed Nuclei (%) [1]: 45%
- Population Tubulin-Different-Phenotype (%) [1]: 54%
- Total Cell Count [1]: 167
- Population Apoptotic (%) [2]: 9%
- Population Fragmented Nuclei (%) [2]: 3%
- Population Healthy Nuclei (%) [2]: 49%
- Population Hoechst High Intensity Objects (%) [2]: 3%
- Population Membrane Permeable-Phenotype (%) [2]: 10%
- Population Mitochondria Different-Phenotype (%) [2]: 21%
- Population Mitotic Cells (%) [2]: 90%
- Population Normal (%) [2]: 96%
- Population Pyknosed Nuclei (%) [2]: 46%
- Population Tubulin-Different-Phenotype (%) [2]: 27%
- Total Cell Count [2]: 190
- Population Apoptotic (%) [3]: 68%
- Population Fragmented Nuclei (%) [3]: 34%
- Population Healthy Nuclei (%) [3]: 4%
- Population Hoechst High Intensity Objects (%) [3]: 20%
- Population Membrane Permeable-Phenotype (%) [3]: 14%
- Population Mitochondria Different-Phenotype (%) [3]: 85%
- Population Mitotic Cells (%) [3]: 31%
- Population Normal (%) [3]: 79%
- Population Pyknosed Nuclei (%) [3]: 60%
- Population Tubulin-Different-Phenotype (%) [3]: 85%
- Total Cell Count [3]: 178
- Population Apoptotic (%) [4]: 85%
- Population Fragmented Nuclei (%) [4]: 6%
- Population Healthy Nuclei (%) [4]: 26%
- Population Hoechst High Intensity Objects (%) [4]: 4%
- Population Membrane Permeable-Phenotype (%) [4]: 2%
- Population Mitochondria Different-Phenotype (%) [4]: 95%
- Population Mitotic Cells (%) [4]: 14%
- Population Normal (%) [4]: 95%
- Population Pyknosed Nuclei (%) [4]: 66%
- Population Tubulin-Different-Phenotype (%) [4]: 93%
- Total Cell Count [4]: 176
- Population Apoptotic (%) [5]: 46%
- Population Fragmented Nuclei (%) [5]: 23%
- Population Healthy Nuclei (%) [5]: 32%
- Population Hoechst High Intensity Objects (%) [5]: 18%
- Population Membrane Permeable-Phenotype (%) [5]: 2%
- Population Mitochondria Different-Phenotype (%) [5]: 75%
- Population Mitotic Cells (%) [5]: 53%
- Population Normal (%) [5]: 81%
- Population Pyknosed Nuclei (%) [5]: 44%
- Population Tubulin-Different-Phenotype (%) [5]: 45%
- Total Cell Count [5]: 181
- Population Apoptotic (%) [6]: 18%
- Population Fragmented Nuclei (%) [6]: 4%
- Population Healthy Nuclei (%) [6]: 62%
- Population Hoechst High Intensity Objects (%) [6]: 3%
- Population Membrane Permeable-Phenotype (%) [6]: 7%
- Population Mitochondria Different-Phenotype (%) [6]: 28%
- Population Mitotic Cells (%) [6]: 81%
- Population Normal (%) [6]: 96%
- Population Pyknosed Nuclei (%) [6]: 33%
- Population Tubulin-Different-Phenotype (%) [6]: 48%
- Total Cell Count [6]: 257
- Population Apoptotic (%) [7]: 76%
- Population Fragmented Nuclei (%) [7]: 35%
- Population Healthy Nuclei (%) [7]: 6%
- Population Hoechst High Intensity Objects (%) [7]: 21%
- Population Mitochondria Different-Phenotype (%) [7]: 77%
- Population Mitotic Cells (%) [7]: 23%
- Population Normal (%) [7]: 78%
- Population Pyknosed Nuclei (%) [7]: 57%
- Population Tubulin-Different-Phenotype (%) [7]: 88%
- Total Cell Count [7]: 178
- Population Apoptotic (%) [8]: 89%
- Population Fragmented Nuclei (%) [8]: 4%
- Population Healthy Nuclei (%) [8]: 26%
- Population Hoechst High Intensity Objects (%) [8]: 7%
- Population Membrane Permeable-Phenotype (%) [8]: 0%
- Population Mitochondria Different-Phenotype (%) [8]: 95%
- Population Mitotic Cells (%) [8]: 10%
- Population Normal (%) [8]: 92%
- Population Pyknosed Nuclei (%) [8]: 69%
- Population Tubulin-Different-Phenotype (%) [8]: 95%
- Total Cell Count [8]: 182
- Population Apoptotic (%) [9]: 55%
- Population Fragmented Nuclei (%) [9]: 23%
- Population Healthy Nuclei (%) [9]: 40%
- Population Hoechst High Intensity Objects (%) [9]: 12%
- Population Membrane Permeable-Phenotype (%) [9]: 3%
- Population Mitochondria Different-Phenotype (%) [9]: 51%
- Population Mitotic Cells (%) [9]: 44%
- Population Normal (%) [9]: 87%
- Population Pyknosed Nuclei (%) [9]: 36%
- Population Tubulin-Different-Phenotype (%) [9]: 50%
- Total Cell Count [9]: 216
- Population Apoptotic (%) [10]: 11%
- Population Fragmented Nuclei (%) [10]: 5%
- Population Healthy Nuclei (%) [10]: 78%
- Population Hoechst High Intensity Objects (%) [10]: 4%
- Population Membrane Permeable-Phenotype (%) [10]: 4%
- Population Mitochondria Different-Phenotype (%) [10]: 12%
- Population Mitotic Cells (%) [10]: 88%
- Population Normal (%) [10]: 95%
- Population Pyknosed Nuclei (%) [10]: 16%
- Population Tubulin-Different-Phenotype (%) [10]: 31%
- Total Cell Count [10]: 492
- Population Apoptotic (%) [11]: 81%
- Population Fragmented Nuclei (%) [11]: 38%
- Population Healthy Nuclei (%) [11]: 3%
- Population Hoechst High Intensity Objects (%) [11]: 24%
- Population Membrane Permeable-Phenotype (%) [11]: 50%
- Population Mitochondria Different-Phenotype (%) [11]: 75%
- Population Mitotic Cells (%) [11]: 18%
- Population Normal (%) [11]: 75%
- Population Pyknosed Nuclei (%) [11]: 58%
- Population Tubulin-Different-Phenotype (%) [11]: 75%
- Total Cell Count [11]: 173
- Population Apoptotic (%) [12]: 92%
- Population Fragmented Nuclei (%) [12]: 7%
- Population Healthy Nuclei (%) [12]: 29%
- Population Hoechst High Intensity Objects (%) [12]: 5%
- Population Membrane Permeable-Phenotype (%) [12]: 2%
- Population Mitochondria Different-Phenotype (%) [12]: 97%
- Population Mitotic Cells (%) [12]: 7%
- Population Normal (%) [12]: 94%
- Population Pyknosed Nuclei (%) [12]: 63%
- Population Tubulin-Different-Phenotype (%) [12]: 86%
- Total Cell Count [12]: 164
